For 8 compounds, IC50 and Activity results are on record in ChEMBL document CHEMBL1146506, “Sesquiterpene coumarins from Ferula fukanensis and nitric oxide production inhibitory effects” (J Nat Prod, 2004).

The term IC50 denotes the midpoint of a concentration-inhibition curve.

Molecules are shown by their SMILES. Activity calls are given as the source filed them. The calls are words filed in the database; no cut-off is given here.

The subject of series [1] is RAW264.7. The series can be described thus: Inhibition of LPS and INF-gamma-induced NO production in mouse RAW264.7 cells. The format is functional, cell-based. The procedure, abridged:
(§1)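 Cells seeded at 1.2 × 10^6 cells/mL, preincubated 2 h at 37 °C. Test compound added together with E. coli LPS (100 ng/mL) and recombinant mouse IFN-γ (0.33 ng/mL), then incubated at 37 °C, usually 16 h. Nitrite in chilled culture supernatant measured with Griess reagent (1% sulfanilamide in 5% H3PO4, 0.1% naphthylethylenediamine) against NaNO2 standards, read at 550 nm minus 630 nm background.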

Series [2] has as its system RAW264.7. The series can be described thus: Inhibition of LPS and INF-gamma-induced NO production in mouse RAW264.7 cells at 10 ug/mL. The format is functional, cell-based. Summed up: as §1
Series [3] deals with RAW264.7. The series can be described thus: Cytotoxicity against mouse RAW264.7 cells at 10 ug/mL. It counts as cell-based. The procedure, abridged: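 MTT assay. Compound given at 0.3–10 µg/mL during LPS/IFN-γ treatment for 24 h.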
The subject of series [4] is RAW264.7. The series can be described thus: Inhibition of LPS and INF-gamma-induced iNOS mRNA expression in mouse RAW264.7 cells by RT-PCR analysis. The format is functional, cell-based. The procedure, abridged:
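Cells at 1.2 × 10^6 cells/mL, preincubated 2 h at 37 °C, then test compound added with LPS (100 ng/mL) and IFN-γ (0.33 ng/mL) for about 8 h. Total RNA (250 ng) reverse-transcribed with oligo(dT) primer. iNOS and GAPDH amplified with specific primers for 25 cycles (94 °C 1 min, 60 °C 1 min, 72 °C 1.5 min).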

In the series with RAW264.7 [1], `CC(C)=CC(=O)C/C(C)=C/CC[C@@]1(C)Oc2c(c(=O)oc3cc(O)ccc23)[C@@H]1C` showed an IC50 of 24.6 µM.
Turning to `CC(C)=CCC/C(C)=C/CC[C@@]1(C)Oc2c(c(=O)oc3cc(O)ccc23)[C@H]1C`, the result in the series on RAW264.7 [2] was inactive. Further, the Activity entry with RAW264.7 [3] is “Non-toxic”.
For `CC(C)=CCC/C(C)=C/CC[C@@]1(C)Oc2c(c(=O)oc3cc(O)ccc23)[C@@H]1C`, in that order: “inactive” and “Non-toxic”.
The compound `CC(C)=CC(=O)C/C(C)=C/CC[C@@]1(C)Oc2c(c(=O)oc3cc(O)ccc23)[C@H]1C` (relative stereo) had an IC50 in the series on RAW264.7 [1] of 31.2 µM. In other words, the double-digit micromolar range.
The same measure, in the same setting: then `CC(C)=CC(=O)/C=C(\C)CCC[C@@]1(C)Oc2c(c(=O)oc3cc(O)ccc23)[C@@H]1C` (relative stereo) [FUKANEFUROMARIN A], with 13 µM; and `CC(C)=CC(=O)/C=C(\C)CCC[C@@]1(C)Oc2c(c(=O)oc3cc(O)ccc23)[C@H]1C` (relative stereo) [FUKANEFUROMARIN B], with 16.2 µM.
Compound `CC(C)=CC(=O)/C=C(/C)CCC[C@@]1(C)Oc2c(c(=O)oc3cc(O)ccc23)[C@@H]1C` (relative stereo) [FUKANEFUROMARIN C] gave a half-maximal inhibitory concentration (IC50) with RAW264.7 [1] of 11.1 µM. Also, the Activity entry in the series with RAW264.7 [4] is “Dose-dependent effect”.
In the series on RAW264.7 [1], `CC(C)=CC(=O)/C=C(/C)CCC[C@@]1(C)Oc2c(c(=O)oc3cc(O)ccc23)[C@H]1C` (relative stereo) [FUKANEFUROMARIN D] registered an IC50 of 8.9 µM. Also, the Activity result in the series with RAW264.7 [4] is “Dose-dependent effect”.
